# From ChEMBL document CHEMBL3808299 (J Med Chem, 2016)
# The source made the active and inactive calls. The calls are words filed in the database; no cut-off is given here.
# What was measured:
# [1] = Inhibition of hedgehog pathway in mouse C3H10T1/2 cells assessed as Gli1 mRNA expression at 1 uM after 24 hrs by qPCR method; assay type: cell-based; design: scale not given: the % may be the effect or the level left; conditions: C3H 10T1/2
# In short: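 C3H10T1/2 mouse embryonic fibroblasts were stimulated with recombinant mouse Sonic Hedgehog (C25II) and co-treated with compound at 1 μM for 24 h. Endogenous Gli1 mRNA was measured by qPCR and expressed as % of the Hh-ligand-only control (100%).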
# [2] = system: HUVEC; assay: Antiproliferative activity against HUVEC assessed as inhibition of VEGF induced cell proliferation after 72 hrs by MTS assay; assay type: functional; conditions: Homo sapiens
# In short: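 HUVECs were seeded at 3,000 cells/well, attached overnight, then treated with varying drug concentrations. Metabolic activity was read with MTS/PMS after 72 h. GI50 is the mean ± SEM of at least two separate experiments run in triplicate.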
# [3] = Inhibition of hedgehog pathway in mouse C3H10T1/2 cells assessed as downregulation of Gli1 mRNA expression after 24 hrs by qPCR method; assay type: cell-based; conditions: C3H 10T1/2, 24 h
# In short: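 Hh-ligand-stimulated C3H10T1/2 cells (recombinant mouse Sonic Hedgehog C25II) were exposed to a concentration series of compound for 24 h. Gli1 mRNA was read by qPCR. IC50 is the mean ± SEM of at least two separate experiments in triplicate.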
# [4] = Inhibition of hedgehog pathway in mouse ASZ cells assessed as downregulation of Gli1 mRNA expression after 48 hrs by qPCR method; assay type: cell-based
# In short: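 ASZ murine BCC cells, whose Hh signaling is constitutively active through a heterozygous PTCH1 mutation, got no added agonist. They were treated with a concentration series for 48 h and Gli1 mRNA was quantified by qPCR. IC50 is the mean ± SEM of at least two separate experiments in triplicate.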
# [5] = Antiproliferative activity against mouse MERP MB cells assessed as cell growth inhibition using methyl-[3H]thymidine after 48 hrs by liquid scintillation spectrophotometry; assay type: functional; conditions: Medulloblastoma cell
# In short: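 Primary MB cells isolated from Math1-Cre-ER;Ptc fl/fl (MERP) mouse tumours were cultured in vitro and exposed to compound for 48 h to measure proliferation. GI50 is the mean ± SEM of at least two separate experiments in triplicate.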
# [6] = Inhibition of hedgehog pathway in mouse MERP MB cells assessed as downregulation of Gli1 mRNA expression after 48 hrs by qPCR method; assay type: cell-based
# In short: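 Primary medulloblastoma cells from Math1-Cre-ER;Ptc fl/fl mice were incubated with compound for 48 h. Gli1 mRNA was measured by qPCR. IC50 is the mean ± SEM of two separate experiments.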
# [7] = system: HUVEC; assay: Antiangiogenic activity against HUVEC assessed as inhibition of total tube length at 1 uM after 16 hrs by inverted microscopy; assay type: functional, cell-based; conditions: Homo sapiens
# In short: (§1)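 HUVECs in M199 with 1% FBS and penicillin/streptomycin, 50,000 cells per well, on Matrigel diluted 1:1 with DMEM and set at 37°C. Cells attached for 20-30 min, then got DMSO, suramin (10 uM) or drug at 10, 1 or 0.1 μM for 16 h. Eight phase-contrast fields per well were imaged. Total tube length and junctions were scored relative to DMSO (100%). Each assay was repeated at least three times.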
# [8] = system: HUVEC; assay: Antiangiogenic activity against HUVEC assessed as inhibition of total tube junctions at 1 uM after 16 hrs by inverted microscopy; assay type: functional, cell-based; conditions: Homo sapiens; in short: as §1
# [9] = Inhibition of hedgehog pathway in mouse Shh-Light2 cells after 46 hrs by luciferase reporter gene assay; assay type: cell-based; conditions: Shh Light2, 46 h
# [10] = system: HUVEC; assay: Antiproliferative activity against HUVEC assessed as inhibition of VEGF induced cell proliferation using methyl-[3H]thymidine after 36 hrs; assay type: functional, cell-based; conditions: Homo sapiens
# [11] = biological target: Cytochrome P450 3A4 (Homo sapiens, UniProt P08684); assay: Inhibition of CYP3A4 in human liver microsomes using testosterone as substrate after 10 mins by LC/MS/MS analysis; assay type: ADME
# Sequence of Cytochrome P450 3A4 (P08684 whole entry): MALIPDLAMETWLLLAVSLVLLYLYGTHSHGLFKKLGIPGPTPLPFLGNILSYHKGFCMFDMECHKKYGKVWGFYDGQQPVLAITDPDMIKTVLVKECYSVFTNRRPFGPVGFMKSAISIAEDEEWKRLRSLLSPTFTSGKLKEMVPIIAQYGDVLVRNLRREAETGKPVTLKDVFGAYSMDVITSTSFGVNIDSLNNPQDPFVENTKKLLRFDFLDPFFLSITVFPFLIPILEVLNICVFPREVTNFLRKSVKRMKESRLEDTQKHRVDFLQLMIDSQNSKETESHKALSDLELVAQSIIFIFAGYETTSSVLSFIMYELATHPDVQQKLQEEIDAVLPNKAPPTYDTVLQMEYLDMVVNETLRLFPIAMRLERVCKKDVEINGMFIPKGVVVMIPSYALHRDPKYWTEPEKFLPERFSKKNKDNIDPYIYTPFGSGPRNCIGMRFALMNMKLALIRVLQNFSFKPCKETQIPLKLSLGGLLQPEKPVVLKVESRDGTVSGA
# [12] = system: HUVEC; assay: Antiangiogenic activity against HUVEC assessed as inhibition of total tube length at 10 uM after 16 hrs by inverted microscopy; assay type: functional; conditions: Homo sapiens; in short: as §1
# [13] = system: HUVEC; assay: Antiangiogenic activity against HUVEC assessed as inhibition of total tube junctions at 10 uM after 16 hrs by inverted microscopy; assay type: functional; conditions: Homo sapiens; in short: as §1
Compound,Activity [1] [%],GI50 [2] [nM],IC50 [3] [nM],IC50 [4] [nM],other results
CCC(C)n1ncn(-c2ccc(N3CCN(c4ccc(OCC5COC(C)(Cn6cncn6)O5)cc4)CC3)cc2)c1=O (stereo not given),61.4,18400,,,
CC[C@H](C)n1ncn(-c2ccc(N3CCN(c4ccc(OC[C@H]5CO[C@@](C)(c6ccc(Cl)cc6Cl)O5)cc4)CC3)cc2)c1=O,,78300,> 10000,550,
CCC(C)n1ncn(-c2ccc(N3CCN(c4ccc(OC[C@H]5CO[C@@](C)(c6ccc(Cl)cc6Cl)O5)cc4)CC3)cc2)c1=O (relative stereo),,3690,850,71,GI50 [5]: 2900 nM
CCCn1ncn(-c2ccc(N3CCN(c4ccc(OC[C@H]5CO[C@@](C)(c6ccc(Cl)cc6Cl)O5)cc4)CC3)cc2)c1=O,,24900,> 10000,540,
CCC(C)n1ncn(-c2ccc(N3CCN(c4ccc(OCC5COC(Cn6cncn6)(c6ccc(Cl)cc6Cl)O5)cc4)CC3)cc2)c1=O (stereo not given) [ITRACONAZOLE],1.7,400,63,140,GI50 [5]: 440 nM; IC50 [6]: 390 nM; inhibition [7]: Active; inhibition [8]: Active; IC50 [9]: 690 nM; IC50 [10]: 160 nM
CC[C@@H](C)n1ncn(-c2ccc(N3CCN(c4ccc(OCC5COC(Cn6cncn6)(c6ccc(Cl)cc6Cl)O5)cc4)CC3)cc2)c1=O (stereo not given in full),3,1700,140,160,
O=c1[nH]ncn1-c1ccc(N2CCN(c3ccc(OCC4COC(Cn5cncn5)(c5ccc(Cl)cc5Cl)O4)cc3)CC2)cc1 (stereo not given),1.1,5800,43,120,
CCC(C)n1ncn(-c2ccc(N3CCN(c4ccc(OCC5COC(C)(c6ccc(Cl)cc6Cl)O5)cc4)CC3)cc2)c1=O (stereo not given),17.8,23800,140,170,IC50 [11]: > 10000 nM; inhibition [7]: Active; inhibition [8]: Active
CC[C@H](C)n1ncn(-c2ccc(N3CCN(c4ccc(OCC5COC(Cn6cncn6)(c6ccc(Cl)cc6Cl)O5)cc4)CC3)cc2)c1=O (stereo not given in full),6.9,2500,160,140,
CCC(C)n1ncn(-c2ccc(N3CCN(c4ccc(OCC5COC(Cn6cncn6)(c6ccccc6)O5)cc4)CC3)cc2)c1=O (stereo not given),13.1,8300,420,450,
CCC(C)n1ncn(-c2ccc(N3CCN(c4ccc(OCC5COC(C)(C)O5)cc4)CC3)cc2)c1=O (stereo not given),71.4,> 100000,,,
CCC(C)n1ncn(-c2ccc(N3CCN(c4ccc(OC[C@@H]5CO[C@@](C)(c6ccc(Cl)cc6Cl)O5)cc4)CC3)cc2)c1=O (stereo not given in full),,3320,91,77,GI50 [5]: 2000 nM
CC[C@@H](C)n1ncn(-c2ccc(N3CCN(c4ccc(OC[C@@H]5CO[C@@](C)(c6ccc(Cl)cc6Cl)O5)cc4)CC3)cc2)c1=O,,53200,190,22,GI50 [5]: 600 nM; IC50 [6]: 190 nM
Nc1ccc(N2CCN(c3ccc(OCC4COC(Cn5cncn5)(c5ccc(Cl)cc5Cl)O4)cc3)CC2)cc1 (stereo not given),6.1,42700,160,120,GI50 [5]: 900 nM
O=[N+]([O-])c1ccc(N2CCN(c3ccc(OCC4COC(Cn5cncn5)(c5ccc(Cl)cc5Cl)O4)cc3)CC2)cc1 (stereo not given),1.5,8400,130,90,
CC[C@H](C)n1ncn(-c2ccc(N3CCN(c4ccc(OC[C@@H]5CO[C@@](C)(c6ccc(Cl)cc6Cl)O5)cc4)CC3)cc2)c1=O,,18300,470,380,
CC[C@@H](C)n1ncn(-c2ccc(N3CCN(c4ccc(OC[C@@H]5CO[C@](C)(c6ccc(Cl)cc6Cl)O5)cc4)CC3)cc2)c1=O,,12800,2400,24,GI50 [5]: 1000 nM; IC50 [6]: 290 nM; inhibition [12]: inactive; inhibition [13]: inactive
CCC(C)n1ncn(-c2ccc(N3CCN(c4ccc(O)cc4)CC3)cc2)c1=O (stereo not given),45.7,> 100000,,,
CCCn1ncn(-c2ccc(N3CCN(c4ccc(OC[C@H]5CO[C@](C)(c6ccc(Cl)cc6Cl)O5)cc4)CC3)cc2)c1=O,,84100,> 10000,200,GI50 [5]: 22400 nM
CC[C@@H](C)n1ncn(-c2ccc(N3CCN(c4ccc(OC[C@H]5CO[C@@](C)(c6ccc(Cl)cc6Cl)O5)cc4)CC3)cc2)c1=O,,65000,6600,2800,
Cc1ccc(C(=O)Nc2ccc(S(=O)(=O)O)c3cc(S(=O)(=O)O)cc(S(=O)(=O)O)c23)cc1NC(=O)c1cccc(NC(=O)Nc2cccc(C(=O)Nc3cc(C(=O)Nc4ccc(S(=O)(=O)O)c5cc(S(=O)(=O)O)cc(S(=O)(=O)O)c45)ccc3C)c2)c1 [SURAMIN],,,,,inhibition at 10 µM [12]: 51.9%; inhibition at 10 µM [13]: 57.6%
CCCn1ncn(-c2ccc(N3CCN(c4ccc(OC[C@@H]5CO[C@@](C)(c6ccc(Cl)cc6Cl)O5)cc4)CC3)cc2)c1=O,,26500,4100,1300,
CCCn1ncn(-c2ccc(N3CCN(c4ccc(OC[C@@H]5CO[C@](C)(c6ccc(Cl)cc6Cl)O5)cc4)CC3)cc2)c1=O,,49900,> 10000,1400,
CC[C@@H](C)n1ncn(-c2ccc(N3CCN(c4ccc(OC[C@H]5CO[C@](C)(c6ccc(Cl)cc6Cl)O5)cc4)CC3)cc2)c1=O,,12100,540,130,inhibition [12]: inactive; inhibition [13]: inactive
CC[C@H](C)n1ncn(-c2ccc(N3CCN(c4ccc(OC[C@@H]5CO[C@](C)(c6ccc(Cl)cc6Cl)O5)cc4)CC3)cc2)c1=O,,2500,1850,150,GI50 [5]: 390 nM; IC50 [6]: 260 nM
CC[C@H](C)n1ncn(-c2ccc(N3CCN(c4ccc(OC[C@H]5CO[C@](C)(c6ccc(Cl)cc6Cl)O5)cc4)CC3)cc2)c1=O,,7700,1100,2500,
CC[C@@H]([C@H](C)O)n1ncn(-c2ccc(N3CCN(c4ccc(OC[C@@H]5CO[C@@](Cn6cncn6)(c6ccc(F)cc6F)C5)cc4)CC3)cc2)c1=O [POSACONAZOLE],,1600,140,540,
CCCn1ncn(-c2ccc(N3CCN(c4ccc(OCC5COC(Cn6cncn6)(c6ccc(Cl)cc6Cl)O5)cc4)CC3)cc2)c1=O (stereo not given),58.5,4700,,,
